# According to ChEMBL document CHEMBL5352453, “Hit-to-lead optimization of a 2-aminobenzimidazole series as new candidates for chagas disease” (Eur J Med Chem, 2023):
# Experiments:
# [1] = Metabolic stability in CD1 mouse liver microsomes assessed as intrinsic clearance measured upto 60 mins by LC-MS/MS analysis; format: ADME; conditions: read-out: CLH
# Summary of the method: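 CD1 mouse liver microsomes at 0.25 mg/mL, compound at 0.5 µM, pH 7.4, 37 °C, started with NADPH. Sampled at 0, 5, 10, 20, 30 and 60 min and quenched with acetonitrile:methanol containing tolbutamide. Measured by LC-MS/MS; CLint (k × 1000/0.25, µL/min/mg) derived by non-linear regression of % remaining over time.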
# Trypanosoma cruzi = assay: Antitrypanosomal activity against Trypanosoma cruzi Tulahuen CL2 amastigotes expressing beta galactosidase infected in human MRC5 cells assessed as reduction in parasite burden using chlorophenol red beta-D-galactopyranoside as substrate and measured after 7 days by spectrophotometric analysis; format: functional, organism-based; conditions: Tulahuen CL2, MRC5, 168 h
# Summary of the method: (§1)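 T. cruzi Tulahuen CL2 β-galactosidase strain grown in MRC-5 cells (MEM, 5% heat-inactivated FCS, 37 °C, 5% CO2). MRC-5 cells (4 x 10^3/well) plus parasites (4 x 10^4/well) exposed 7 days to 4-fold dilutions from 64 µM down; final DMSO <1%. CPRG with Nonidet added, absorbance at 540 nm after 4 h. IC50 calculated against untreated-infected (100%) and non-infected (0%) controls. SI = MRC-5 CC50/IC50.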
# [2] = Selectivity index, ratio of CC50 for cytotoxicity against human MRC5 cells to EC50 for Trypanosoma cruzi Tulahuen CL2 amastigotes expressing beta galactosidase infected in human MRC5 cells; format: toxicity, cell-based; conditions: read-out: Selectivity Index; summary of the method: as §1
Compound,microsomal CLint [1] [µL/min/mg],IC50 (Trypanosoma cruzi) [µM],selectivity ratio [2]
O=C(Nc1nc2cncnc2n1CC(F)(F)F)c1ccnc(C(F)(F)F)c1,–,1.1,5
CCCn1c(NC(=O)Cc2ccc(F)cc2)nc2ccc(C(=O)N3CCCC3)cc21,–,8.5,> 8
Cc1cc(C(=O)Nc2nc3ccc(C#N)cc3n2CC(F)(F)F)[nH]n1,–,36,1
CCCn1c(NC(=O)Cc2cc(F)ccc2F)nc2ccccc21,–,2.2,–
Cn1nccc1C(=O)Nc1nc2cc(CO)ccc2n1CC(F)(F)F,–,64,1
CCCn1c(NC(=O)c2ccc(F)cc2)nc2ccc(F)cc21,–,> 64,–
Cn1cc(C(=O)Nc2nc3ccc(C#N)cc3n2CC(F)(F)F)cn1,–,64,1
Cc1ccc(C(=O)Nc2nc3ccc(C#N)cc3n2CC(F)(F)F)cn1,–,64,1
O=C(Cc1ccc(Cl)cc1)Nc1nc2ccccc2s1,–,> 64,–
N#Cc1ccc2nc(NC(=O)c3ccnc(C(F)(F)F)c3)n(CCF)c2c1,–,49,1
CC(C)(C)Cn1c(NC(=O)c2ccc(C(F)(F)F)nc2)nc2ccc(C#N)cc21,–,52,> 1
N#Cc1ccc2nc(NC(=O)c3ccnc(C(F)(F)F)c3)n(CC(F)F)c2c1,–,0.51,24
CCCn1ccnc1NC(=O)Cc1ccc(F)cc1,–,35,–
CCCn1c(NC(=O)Cc2ccc(F)cc2)nc2ccc(C(=O)O)cc21,–,> 64,1
CCCn1c(NC(=O)Cc2ccc(F)cc2)nc2ccccc21,–,2.1,–
O=C(Nc1nc2cncnc2n1CC(F)(F)F)c1ccc(C(F)(F)F)nc1,–,0.51,6
Cn1nc(C(F)(F)F)cc1C(=O)Nc1nc2cncnc2n1CC(F)(F)F,–,0.59,7

Compound,microsomal CLint [1] [µL/min/mg],IC50 (Trypanosoma cruzi) [µM],selectivity ratio [2]
CCCn1c(NCc2ccc(F)cc2)nc2cc(F)ccc21,–,25,–
O=C(Nc1nc2cncnc2n1CC(F)(F)F)c1cc(C(F)(F)F)n[nH]1,–,7.5,4
CCCn1c(NC(=O)c2ccc(C(F)(F)F)nc2)nc2cccnc21,–,3.2,15
Cn1nccc1C(=O)Nc1nc2cc(S(C)(=O)=O)ccc2n1CC(F)(F)F,–,2.2,6
COCCn1c(NC(=O)c2ccc(C(F)(F)F)nc2)nc2ccc(C#N)cc21,–,64,1
Cn1nncc1C(=O)Nc1nc2ccc(C#N)cc2n1CC(F)(F)F,–,24,> 3
CCCn1c(NC(=O)Nc2ccc(Cl)cc2)nc2ccccc21,–,> 64,–
O=C(Cc1ccc(Cl)cc1)Nc1nc2ccccc2[nH]1,–,> 64,–
N#Cc1ccc2nc(NC(=O)c3cc(C(F)(F)F)nn3CC(=O)O)n(CC(F)(F)F)c2c1,–,64,1
N#Cc1ccc2nc(NC(=O)c3ccnn3C3CC3)n(CC(F)(F)F)c2c1,–,0.99,3
N#Cc1ccc2nc(NC(=O)c3cnc(C(F)(F)F)nc3)n(CC(F)(F)F)c2c1,–,0.24,8
CCCn1c(CCNC(=O)Cc2ccc(Cl)cc2)nc2ccccc21,–,33,–
Cn1ncc(C(=O)Nc2nc3ccc(C#N)cc3n2CC(F)(F)F)n1,–,64,1
CCCn1c(NS(=O)(=O)c2ccc(Br)cc2)nc2ccccc21,–,> 64,–
CN(C)c1ccc(C(=O)Nc2nc3ccc(C#N)cc3n2CC(F)(F)F)cn1,–,8.6,> 7
O=C(Nc1nc2cc(F)ccc2n1C1CCNCC1)c1cccnc1,–,9.2,3

# The next lines start with results.
microsomal CLint [1] [µL/min/mg],Compound,IC50 (Trypanosoma cruzi) [µM],selectivity ratio [2]
31,Cn1nccc1C(=O)Nc1nc2cc(C#N)cnc2n1CC(C)(C)C,0.5,5
20,Cn1nccc1C(=O)Nc1nc2ccc(C#N)cc2n1CC(F)(F)F,1.6,8
44,Cn1nccc1C(=O)Nc1nc2cc(F)cnc2n1CC(F)(F)F,0.84,3
399,CCCn1c(NC(=O)Cc2ccc(F)cc2)nc2cc(F)c(F)cc21,0.53,> 121
72,CN1CCC(n2c(NC(=O)c3ccnn3C)nc3ccc(C#N)cc32)CC1,34,> 2
1350,N#Cc1ccc2nc(NC(=O)c3ccc(C(F)(F)F)nc3)n(C3CC3)c2c1,> 64,–
39,Cn1nc(C(F)(F)F)cc1C(=O)Nc1nc2ccc(C#N)cc2n1CCF,2.1,11
86,O=C(Nc1nc2ccc(F)cc2n1CC(F)(F)F)c1ccc(C(F)(F)F)nc1,42,> 2
23,CS(=O)(=O)c1ccc2c(c1)nc(NC(=O)c1ccnc(C(F)(F)F)c1)n2CC(F)(F)F,0.55,5
3090,CCCn1c(NC(=O)Cc2ccc(Cl)cc2)nc2ccccc21,1.89,–
23,CC(C)(O)Cn1c(NC(=O)c2ccc(C(F)(F)F)nc2)nc2ccc(C#N)cc21,37,1
73,Cn1ccc(C(=O)Nc2nc3ccc(C#N)cc3n2CC(F)(F)F)n1,64,1
26,O=C(Nc1nc2cc(F)ccc2n1C1CCOCC1)c1cccnc1,8.5,5
23,Cn1nccc1C(=O)Nc1nc2cc(CN3CCCC3)ccc2n1CC(F)(F)F,8.1,2
36,N#Cc1ccc2nc(NC(=O)Cn3cccn3)n(CC(F)(F)F)c2c1,6.6,9
446,CCCn1c(NC(=O)c2cccnc2)nc2cc(F)c(F)cc21,2.1,> 30
23,CCCn1c(NC(=O)Cc2ccc(F)cc2)nc2ccc(C(=O)N3CCOCC3)cc21,35,> 2
24,Cn1nccc1C(=O)Nc1nc2cncnc2n1CC(F)(F)F,8.2,3
226,CCCn1c(NC(=O)Cc2ccc(Cl)cc2)nc2ccc(C#N)cc21,24,> 3

microsomal CLint [1] [µL/min/mg],Compound,IC50 (Trypanosoma cruzi) [µM],selectivity ratio [2]
275,CCCn1c(NC(=O)c2cccnc2)nc2cccnc21,4.4,> 15
87,CC(C)(C)Cn1c(NC(=O)c2cccnc2)nc2ccc(C#N)cc21,8.7,> 7
23,Cn1nccc1C(=O)Nc1nc2ccc(C#N)cc2n1CC(C)(C)O,13,> 5
23,Cn1nccc1C(=O)Nc1nc2cc(CN3CCOCC3)ccc2n1CC(F)(F)F,8.3,5
141,Cc1nn[nH]c1C(=O)Nc1nc2ccc(C#N)cc2n1CC(F)(F)F,64,1
128,CCCn1c(NC(=O)Cc2ccc(F)cc2)nc2ccc(C(=O)NCOC)cc21,8.3,7
1590,CCCn1c(NC(=O)Cc2ccc(Cl)cc2)nc2ccc(F)cc21,0.56,102
66,CCCn1c(NC(=O)Cc2ccc(F)cc2)nc2ccc(C(=O)NC)cc21,34,1
160,O=C(Nc1nc2ccc(F)cc2n1C1CC1)c1cccnc1,34,> 2
467,CCCn1c(NC(=O)c2cccc(C(F)(F)F)n2)nc2ccc(F)cc21,2.3,> 28
283,CCCn1c(NC(=O)Cc2ccc(Cl)cc2)nc2cc(C(F)(F)F)ccc21,0.74,15
70,N#Cc1ccc2nc(NC(=O)c3cc(C(F)(F)F)n[nH]3)n(CC(F)F)c2c1,0.49,11
98,COCCn1c(NC(=O)c2ccnn2C)nc2ccc(C#N)cc21,8.8,> 7
23,Cc1nnnn1CC(=O)Nc1nc2ccc(C#N)cc2n1CC(F)(F)F,50,> 1
253,N#Cc1ccc2nc(NC(=O)c3ncc(F)cc3F)n(CC(F)(F)F)c2c1,17,3
113,O=C(Nc1nc2cc(F)cnc2n1CC(F)(F)F)c1ccc(C(F)(F)F)nc1,0.15,6
1500,CCCn1c(NC(=O)Cc2ccc(F)cc2)nc2cccnc21,1.3,> 49
37,Cn1nccc1C(=O)Nc1nc2cc(C(F)(F)F)cnc2n1CC(C)(C)C,0.57,7
119,Cn1nccc1C(=O)Nc1nc2cccnc2n1CC(F)(F)F,3.9,2
